The source of these data is PubChem BioAssay AID624042 (Vanderbilt High Throughput Screening Facility, 2012).

pEC50: −log10 of the molar value.

Chain of G protein-activated inward rectifier potassium channel 2 (Homo sapiens) + G protein-activated inward rectifier potassium channel 1 (Homo sapiens) (P48051 whole entry, looked up): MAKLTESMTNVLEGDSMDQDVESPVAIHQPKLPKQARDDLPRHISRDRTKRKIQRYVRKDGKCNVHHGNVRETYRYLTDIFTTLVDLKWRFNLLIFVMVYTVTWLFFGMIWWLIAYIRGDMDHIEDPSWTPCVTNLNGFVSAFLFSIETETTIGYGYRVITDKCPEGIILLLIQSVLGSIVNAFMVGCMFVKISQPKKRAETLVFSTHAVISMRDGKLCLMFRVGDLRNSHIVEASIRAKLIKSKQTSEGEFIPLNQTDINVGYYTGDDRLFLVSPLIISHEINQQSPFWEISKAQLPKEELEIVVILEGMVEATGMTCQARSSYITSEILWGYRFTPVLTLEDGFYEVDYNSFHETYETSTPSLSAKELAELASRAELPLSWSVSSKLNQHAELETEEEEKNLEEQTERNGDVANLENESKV
Chain of G protein-activated inward rectifier potassium channel 2 (Homo sapiens) + G protein-activated inward rectifier potassium channel 1 (Homo sapiens) (P48549 whole entry, looked up): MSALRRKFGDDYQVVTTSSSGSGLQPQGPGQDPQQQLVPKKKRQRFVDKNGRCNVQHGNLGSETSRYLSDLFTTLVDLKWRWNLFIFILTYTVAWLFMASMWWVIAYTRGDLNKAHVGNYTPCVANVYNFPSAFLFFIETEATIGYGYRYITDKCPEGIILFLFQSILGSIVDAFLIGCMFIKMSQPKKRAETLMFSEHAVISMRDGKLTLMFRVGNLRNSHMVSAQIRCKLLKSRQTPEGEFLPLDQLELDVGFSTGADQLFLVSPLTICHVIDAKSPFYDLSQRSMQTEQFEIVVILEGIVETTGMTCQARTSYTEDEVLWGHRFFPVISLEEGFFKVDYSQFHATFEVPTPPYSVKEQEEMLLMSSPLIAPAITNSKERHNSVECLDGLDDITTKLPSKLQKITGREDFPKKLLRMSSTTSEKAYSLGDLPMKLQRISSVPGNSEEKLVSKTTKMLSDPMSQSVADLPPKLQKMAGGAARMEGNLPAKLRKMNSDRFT

This assay has as its target G protein-activated inward rectifier potassium channel 2 (Homo sapiens) + G protein-activated inward rectifier potassium channel 1 (Homo sapiens) (UniProt P48051+P48549). The assay is described as follows: GIRK1/2 activation independent of G-protein coupling, dose response, mechanism study for GIRK activator project, cell-based, HEK-293 hGIRK1/2, pertussis toxin-treated, thallium flux, FluoZin-2 (AID 624042). The following applies: HEK-293 hGIRK1/2 PTX-treated. An outline of the steps: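 Medium: 400 ng/mL PTX during overnight pretreatment; System: PTX-treated HEK-293 rmGlu8/hGIRK1/2 stable cell line; Compound dosing: serial dilution series of test compounds; Reagent: thallium stimulus containing EC20 glutamate; Timing: PTX pretreatment overnight at 37 °C, compounds 4 min before thallium; Technique: thallium-flux fluorescence with FluoZin-2 AM dye, sampled at 1 Hz.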
Take `Cc1cc(NC(=O)Nc2ccccc2)n(-c2ccccc2)n1`: the negative logarithm of the EC50 (pEC50) was 5.44.
With `Cc1ccc(NC(=O)Cc2ccccc2Cl)cc1S(=O)(=O)N(C)C`, the pEC50 was 5.66.
In the case of `Cc1ccc(-c2nnn(CC(=O)NC3CC4CCC3C4)n2)cc1` (centres undefined) it was 5.37; in that of `CCOc1ccccc1Nc1nnc(Cc2ccccc2Cl)c(=O)[nH]1`, 5.73.
